Assay outcomes deposited in PubChem by several laboratories.
Most compounds without a hit are left out; they make up all but 2% or so of the library.
GSTO1 inh: inhibitors of recombinant GSTO1, primary screen, counter-screen for RBBP9 inhibitor project, biochemical, fluorescence polarization | inhibition, % at 5.96 µM | activity-based probe fluorescence polarization | actives 1.1% (n = 300,000) | AID 1974, 2009;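 active means inhibition above the campaign mean inhibition plus 3 SD, cut at about 35% in these data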;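 further: 0% = GSTO1-1 with DMSO and 100% = wells lacking GSTO1-1 enzyme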
Apaf-1 inh: inhibitors of human Apaf-1 apoptosome, primary screen, biochemical, DEVD-Rh110 fluorescence, uHTS; Apoptotic protease-activating factor 1 (Homo sapiens), O14727; reconstituted apoptosome caspase-3 activity; inhibition, % at 20 µM; AID 489030, 2010; actives 0.71% (n = 330,000); active means inhibition of at least 40% at 20 µM;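 further: plate controls were DMSO wells for no effect and DEVD-CHO caspase inhibitor wells for full effect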
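Material: reconstituted apoptosome with Apaf-1, cytochrome c, caspase-9, procaspase-3, dATP / Buffer or medium: pH 7.5 Hepes buffer with CHAPS, BSA, DTT / Also added: cytochrome c with DEVD-Rh110 / Schedule: compound with Apaf-1, dATP, procaspase-3 30 min, then 50 min reaction, room temperature / Technique: rhodamine 110 fluorescence at Ex 480/Em 540 nm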
PAD4 FP inh: human PAD4 inhibitors, primary screen, biochemical, fluorescence polarization, 1536-well format; Protein-arginine deiminase type-4 (Homo sapiens), Q9UM07; recombinant PAD4, RCA probe fluorescence polarization; inhibition, % at 6.36 µM; actives 0.41% (n = 330,000); AID 485272, 2010;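 active means percent inhibition above a cutoff equal to the mean of all tested compounds plus 3 SD, cut at about 15% in these data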;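 further: 0% = PAD4 with RCA probe and DMSO and 100% = probe without PAD4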
Fh CTSL1 inh: Fasciola hepatica cathepsin L1 inhibitors, primary screen, counter-screen for PFM18AAP inhibitor project, biochemical, QFRET, fluorogenic peptide substrate; recombinant F. hepatica cathepsin L1, Z-Leu-Arg-MCA fluorescence; inhibition, % at 5.96 µM; actives 0.49% (n = 300,000);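 active means inhibition above the mean of all tested compounds plus 3 SD, set per screening campaign, cut at about 17% in these data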;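 further: 0% = plate median of test compound wells and 100% = 1 µM Z-Phe-Ala-diazomethylketone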
PP5 inh: PP5 phosphatase inhibitors, primary screen, biochemical, fluorescence; inhibition, % at 6.7 µM; purified PP5c, OMFP substrate fluorescence; actives 0.18% (n = 320,000);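 active means inhibition above the campaign's mean inhibition across all tested compounds plus 3 SD, cut at about 9.5% in these data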;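 further: 0% = DMSO only and 100% = 100 µM cantharidin control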
Target sequence (P53041 whole entry, looked up): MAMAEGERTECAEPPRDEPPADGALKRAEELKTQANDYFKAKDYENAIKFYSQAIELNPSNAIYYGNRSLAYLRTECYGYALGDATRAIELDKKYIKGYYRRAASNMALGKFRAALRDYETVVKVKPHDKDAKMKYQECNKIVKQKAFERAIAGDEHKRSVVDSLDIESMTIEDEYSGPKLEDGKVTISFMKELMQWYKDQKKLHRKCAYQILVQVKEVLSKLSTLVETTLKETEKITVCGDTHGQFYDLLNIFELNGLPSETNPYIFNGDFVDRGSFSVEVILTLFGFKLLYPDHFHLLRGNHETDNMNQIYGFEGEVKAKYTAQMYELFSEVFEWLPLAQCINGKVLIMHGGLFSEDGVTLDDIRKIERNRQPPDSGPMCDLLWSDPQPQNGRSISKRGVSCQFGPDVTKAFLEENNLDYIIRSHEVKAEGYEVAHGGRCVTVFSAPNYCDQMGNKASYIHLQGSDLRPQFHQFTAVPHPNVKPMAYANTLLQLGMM
UCH37 DUB inh: inhibitors of human UCH37 deubiquitinase, primary screen, biochemical, Ub-AMC cleavage, fluorescence; purified proteasome/UCH37; inhibition, % (no concentration beside the values); actives 0.33% (n = 330,000); AID 588478, 2011;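 active means mean inhibition over replicate wells above about 20%, limit read from the data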;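 further: 0% = compound-free wells with enzyme and 100% = wells lacking proteasome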
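Reagent: Ub-AMC substrate; assay system: Proteasome-associated human UCH37 deubiquitinase; controls: no-proteasome and no-compound wells; read-out: % inhibition of Ub-AMC cleavage fluorescence; timing: 30 min preincubation with enzyme, 25 min cleavage at room temperature; signal: AMC fluorescence from Ub-AMC cleavage, excitation 355 nm, emission 460 nm; buffer or medium: Tris-HCl pH 7.4 plus ovalbumin, ATP-MgCl2, DTT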
Numbers without * were called inactive; x = no result given.

SMILES	GSTO1 inh	Apaf-1 inh	PAD4 FP inh	Fh CTSL1 inh	PP5 inh	UCH37 DUB inh
Cc1cc2c(cc(C(=O)OC(C(=O)NCc3ccco3)C(C)C)n2C)o1 (configuration not stated)	-1	1	1	24*	3	3
Clc1ccc(C=NNC(=Nc2ccccc2)c2ccccn2)c(Cl)c1	x	x	x	x	x	-2
CN(C(=O)c1ccc(NC(=O)Cc2cccc(NC(=O)C3CCN(C(=O)C4CCCC4)CC3)c2)cc1)C1CCCC1	x	10	-5	x	3	22*
Cn1c(Cl)c(C=NOC(=O)c2ccccc2Cl)c2ccccc21	x	x	x	x	x	1
Fc1ccc(C=NNc2nnnn2-c2ccccc2)cc1	x	x	x	x	x	6
C[n+]1ccccc1C=NO	x	x	x	x	x	2
COc1ccc(NC(=O)C(=O)NN=Cc2cccnc2)c(OC)c1	x	x	x	x	x	6
Cc1ccccc1-c1cc(C(=O)NCc2cccc(C(F)(F)F)c2)nn1CC1CC(c2cccc([N+](=O)[O-])c2)=NO1 (configuration not stated)	-5	18	5	-2	2	35*
CC1CCCCC1NC(=O)/C=C/c1nc2ccccc2s1 (configuration not stated)	-11	6	-3	23*	1	-16
COC/C=C/C1=CC2=CC(=O)C(C)(OC(=O)c3cnc4ccccc4n3)C(=O)C2=CN1CCc1ccccn1 (configuration not stated)	-12	26	34*	4	1	x
CC(=O)N1CC=CC1(CC(C)C)C(=O)NCc1cc(F)cc(C(F)(F)F)c1 (configuration not stated)	-2	3	0	55*	1	3
CC(C)=CCC/C(C)=C/CNC(=O)CC1C[C@H](C(=O)N2CCOCC2)[C@@]2(C)c3[nH]c4ccccc4c3CCN2C1=O (some centres not stated)	x	31	-3	x	x	3
O=C1NC(=O)[C@@H]2C3c4ccccc4C=CN3[C@H](C(=O)c3cccs3)[C@H]12 (some centres not stated)	35*	47*	8	0	0	x
CC(=O)N1CCN(c2ccc(NCc3ccco3)cc2)CC1	x	-3	-6	x	-1	2
O=C(CSc1ccccc1)N1CCN(c2ccc(F)cc2)CC1	2	-12	1	17*	-2	2
COc1ccccc1C(=O)NN=C(C)CC(=O)Nc1ccccc1NC(C)=O	x	x	x	x	x	2
Fc1ccc(NC(=S)NN=Cc2ccc(F)c(F)c2)cc1	x	x	x	x	x	0
CC(COc1ccccc1)=NNC(=O)c1nnn(-c2nonc2N)c1CSc1ccccc1	x	x	x	x	x	6
O=C(COC(=O)c1ccc([N+](=O)[O-])s1)Nc1ncc(C(F)(F)F)cc1Cl	26	34	-12	34*	1	16
COc1ccc(CCN/C=C2/CC(=O)NC2=O)cc1OC	4	-8	3	25*	2	2
Cc1cccc(N(CC(=O)NN=Cc2ccccc2C(=O)O)S(C)(=O)=O)c1C	x	x	x	x	x	3
O=C(c1ccc(Cl)c(S(=O)(=O)N2CCCC2)c1)N1CCOCC1	4	-5	-5	0	2	2
O=C(CSc1nnc(-c2ccco2)o1)c1ccccc1Cl	8	2	-3	-1	0	1
CC(C)(C)OC(=O)CNC(=O)c1nc[nH]c1C(=O)N1CCc2ccccc2C1	6	-6	-2	2	1	31*
O=C(Nc1ccccc1F)c1ccc(COc2ccc(Cl)cc2Cl)o1	1	4	1	2	5	1
SMILES	GSTO1 inh	Apaf-1 inh	PAD4 FP inh	Fh CTSL1 inh	PP5 inh	UCH37 DUB inh
N=C1N(N=Cc2ccccc2)C(=Nc2ccccc2)C(=S)N1c1ccccc1	x	x	x	x	x	8
COc1ccc(OCC(=O)NNC(=O)c2ccc3c(=O)n4c(nc3c2)CCC4)cc1	37*	-8	-3	-7	1	2
CN1/C(=C\C=NNC(=O)c2ccccc2Br)C(C)(C)c2ccccc21	x	x	x	x	x	-1
COC(CN(C(=O)CCl)C(C(=O)NC1CCCC(C)C1C)c1ccc(C)cc1)OC (configuration not stated)	30	3	2	61*	1	22*
C#CCOCCOCCOCCNc1nc(N2CCN(C(=O)CCCCCCCCCCNC(=O)Cn3cc(CCCCCN)nn3)CC2)nc(N2CCN(C(=O)CCCCCCCCCCNC(=O)[C@@H](CCC(=O)O)n3cc(CCCCCN)nn3)CC2)n1	6	59*	-1	8	-1	0
Cc1cccc(CNc2ncnc3ccc(-c4ccc5c(c4)OCCO5)cc23)c1	x	42*	1	x	1	-1
CC(C)(C)N(Cc1ccccc1)C(=O)c1cccs1	0	7	2	2	-1	7
COc1cc(N2CN=c3sc(=Cc4ccccn4)c(=O)n3C2)cc(OC)c1OC	x	x	x	x	x	10
CC(C)OC(=O)CSc1nnc(-c2ccccn2)n1-c1ccccc1	37*	8	-4	-3	0	6
O=[N+]([O-])c1ccccc1/C=C/C=NNc1nc(N2CCCCC2)nc(N2CCCCC2)n1	x	x	x	x	x	0
CN(C)C(=O)CSc1nnc2sc3ccccc3n12	4	-1	-1	-2	2	7
Cc1ccc(/C=N/NC(=S)N2CCOCC2)cc1	7	-5	-3	28*	5	x
Cc1ccc(NC(=S)NNC(=S)Nc2ccc(C)cc2C)cc1	47*	-4	3	-2	3	x
C#CCOCCOCCOCCNc1nc(N2CCN(C(=O)CCCCCCCCCCNC(=O)[C@H](CCCCN)n3cc(C)nn3)CC2)nc(N2CCN(C(=O)CCCCCCCCCCNC(=O)[C@H](CCCCN)n3cc(CCCC(=O)O)nn3)CC2)n1	-1	63*	3	-1	2	2
NC(=S)N=Nc1c(O)[nH]c2c(Br)cc(Br)cc12	39*	20	1	3	0	9
CCOc1cc(N2CCOCC2)c(OCC)cc1NC(=O)CN1CCCC(C)C1 (configuration not stated)	1	-13	-4	45*	2	3
Cc1ccc(CN2CCN(C(=O)CCN3C(=O)c4ccccc4C3=O)CC2)cc1	2	-5	0	1	3	20*
Cc1cccc(CN2C(=O)/C(=C\c3ccc(C(=O)NCCCN4CCN(C)CC4)cc3)Oc3ccccc32)c1	-14	53*	-6	4	4	x
COc1cc(C=NNC(=O)c2cccc3ccccc23)cc(OC)c1O	x	x	x	x	x	2
CCOc1ccc(N2C(=O)C(Cl)=C(Nc3ccccc3O)C2=O)cc1	19	-6	-4	17*	3	5
O=C(CN1C(=O)NC2(CCCCC2)C1=O)Nc1cc(C(F)(F)F)ccc1N1CCCC1	x	3	x	x	x	0
O=S(=O)(N=C(c1ccc(Cl)cc1)N1CCOCC1)c1ccccc1	x	x	x	x	x	3
